Results collected from several papers.
Target: Dual specificity tyrosine-phosphorylation-regulated kinase 1B (DYRK1B, Homo sapiens, UniProt Q9Y463)

`Cn1cc(-c2cc(F)cc(N3CCn4c(cc5c4CCCC5)C3=O)c2CO)cc(Nc2ccc(N3CCN(C4COC4)CC3)cn2)c1=O` has an inhibition of 6% (enzyme activity; inhibitor; 0.1 µM).
`N#CC1(c2ccccn2)CCN(Cc2cc(C(=O)O)c(=O)n3ccccc23)CC1` gave a remaining binding of 98% (cell-free assay; competition with immobilised ligand; 1 µM).
`C=CC(=O)N1CCC[C@@H](n2nc(-c3ccc(Oc4ccccc4)cc3)c3c(N)ncnc32)C1` gave a remaining signal of 125% (cell-free assay; 10 µM).
`O=C1NC(=O)C(c2cn(CCCn3ccnc3)c3ccccc23)=C1Nc1ccccc1` has a remaining activity of 56.3% (enzyme activity; inhibitor; radiometric; 0.5 µM).
`COc1cc(Nc2ncc(F)c(Nc3ccc4c(n3)NC(=O)C(C)(C)O4)n2)cc(OC)c1OC` gave an inhibition of 78% (binding; competition with immobilised ligand; 10 µM).
`CC#CC(=O)Nc1cc2c(Nc3ccc(F)c(Cl)c3)ncnc2cn1` has a remaining activity of 103% (enzyme activity; inhibitor; radiometric; 0.5 µM).
For `Cc1nn(C)cc1-c1nc2c(N3CCN(Cc4ccc(Cl)cc4)CC3)c(Cl)cnc2[nH]1`, the remaining binding was 75% (binding; competition with immobilised ligand; 1 µM).
With `COCc1c(-c2cc3cc(C)cc(OC)c3s2)c2c(N)ncnn2c1CN1CCNC(=O)C1` the inhibition was 71% (cell-free assay; competition with immobilised ligand; 1 µM).
With `COc1ncccc1-c1cnn2ccc(N3CCN(C(=O)OC(C)C)CC3)nc12` the remaining binding was 65% (binding; competition with immobilised ligand; 1 µM).
With `Nc1ncc(-c2nc(N3CCOCC3)nc(N3CCOCC3)n2)c(C(F)F)n1` the remaining binding was 76% (cell-free assay; competition with immobilised ligand; 10 µM).
For `Cn1cncc1[C@@](O)(COc1ccc(C#N)cc1-c1ccc(OC(F)(F)F)cc1)c1ccc(C#N)cc1`, the remaining binding was 38% (cell-free assay; competition with immobilised ligand; 1 µM).
`CC(C)(C)c1nc2c(s1)c1nc(N)ncc1c1ccc(NS(=O)(=O)c3c(F)cccc3F)c(F)c12` has a remaining activity of 106% (enzyme activity; inhibitor; radiometric; 1 µM).
The remaining activity of `COc1ccc(COc2ccc(Cc3cnc(N)nc3N)cc2OC)cc1` is reported as 104% (enzyme activity; inhibitor; radiometric; 0.5 µM).
`Cn1cc(-c2cccc(N3CCc4c(sc5c4CC(C)(C)C5)C3=O)c2CO)cc(Nc2ccncn2)c1=O` has an inhibition of 2% (enzyme activity; inhibitor; 1 µM).
`CC(C)(C)c1nc(-c2cccc(NS(=O)(=O)c3c(F)cccc3F)c2F)c(-c2ccnc(N)n2)s1` has a remaining activity of 98% (enzyme activity; inhibitor; radiometric; 1 µM).
